Calls of active or inactive are those of the source. The rule behind the calls is not given here.

One assay relates to A549. Description: Antiproliferative activity against human A549 cells after 24 hrs by MTT assay. The class given is functional. The note with it: A549, 24 h. In short, it runs like this: (§1)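 MCF-7 and A549 cells grown in DMEM/10% FBS, 5% CO2, 37 °C; seeded at 1000 cells/well and left 24 h to reattach. Compound stocks 20 mM in DMSO, diluted in medium; 3-fold serial dilutions gave final […]. Exposure 24 h at 37 °C, then MTT read-out at 590 nm. GI50 calculated from absorbance.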
A general note: Tetrazolium dyes change colour on reduction, which living cells bring about.

The subject of a further assay is MCF7. Description: Antiproliferative activity against human MCF7 cells after 24 hrs by MTT assay. The class given is functional. The note with it: MCF7, 24 h. In short, it runs like this: as §1
The target of assay [1] is Receptor tyrosine-protein kinase erbB-2 (Homo sapiens, UniProt P04626). Description: Inhibition of human recombinant HER-2 cytoplasmic domain (676 to 1245) autophosphorylation after 1 hr. Summed up:
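His6-tagged HER-2 expressed in Sf-9 cells (3-day infection), purified by Ni-NTA at 4 °C. Enzyme (12.5 ng) preincubated with compound 10 min at room temperature, then 0.1 mM ATP-50 mM MgCl2 with MnCl2, Na3VO4 and DTT buffer added for 1 h. Autophosphorylation read by europium anti-phosphotyrosine DELFIA time-resolved fluorescence (ex 340/em 615 nm). Controls with and without ATP-MgCl2; triplicate.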

The target of assay [2] is T1, Epidermal growth factor receptor (Homo sapiens, UniProt P00533). In words: Inhibition of recombinant EGFR cytoplasmic domain (645 to 1186) (unknown origin) autophosphorylation after 1 hr.
The target in a further assay is Focal adhesion kinase 1 (Homo sapiens, UniProt Q05397). In words: Inhibition of human-recombinant full-length FAK after 4 hrs by kinase-Glo-luminescence assay. Summed up:
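Full-length recombinant human FAK incubated with ATP and substrate in kinase buffer, with or without compound, for 4 h at room temperature. Final drug concentrations 100, 30, 10 and 3 µg/mL. Remaining ATP measured by Kinase-Glo luminescence.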
Background: Kinase-Glo measures the ATP left after a reaction by luminescence.

Assay [3] deals with Receptor tyrosine-protein kinase erbB-3 (Homo sapiens, UniProt P21860). In words: Inhibition of human recombinant HER-3 cytoplasmic domain (665 to 1339) autophosphorylation after 1 hr. Summed up: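 HER-3 cytoplasmic domain (aa 665–1339) from 1.8 Kb human cDNA. Assayed by the same DELFIA autophosphorylation procedure as EGFR/HER-2: compound preincubated with enzyme, ATP-MgCl2 for 1 h, europium anti-phosphotyrosine time-resolved fluorescence read-out.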

Assay [4] has as its target Vascular endothelial growth factor receptor 2 (Homo sapiens, UniProt P35968). Description: Inhibition of VEGFR-2 (unknown origin) using gastrin as substrate after 1 hr by fluorescence assay. Summed up: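 Phosphorylated or nonphosphorylated VEGFR-2 kinase domain, 5 nM, incubated with compound (10-point titration, 4 to 0.1 µM) and 1 µM gastrin substrate in Tris-HCl pH 7.5 with MgCl2, NaCl, EGTA, DTT, orthovanadate and BSA, 30 min at 25 °C. ATP then added to 11.8 µM final for 60 min at room temperature. Eu-anti-phosphotyrosine time-resolved fluorescence read at 665 nm; triplicate.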

Assay [5] concerns the target T1, Epidermal growth factor receptor. Particulars: A549, 0.02 to 0.32 uM.
Assay [6] shares this target. Particulars: A549, 0.02 to 0.32 uM. This is another data set of the same source.

T1 sequence (P00533 whole entry, the tested form may be a part): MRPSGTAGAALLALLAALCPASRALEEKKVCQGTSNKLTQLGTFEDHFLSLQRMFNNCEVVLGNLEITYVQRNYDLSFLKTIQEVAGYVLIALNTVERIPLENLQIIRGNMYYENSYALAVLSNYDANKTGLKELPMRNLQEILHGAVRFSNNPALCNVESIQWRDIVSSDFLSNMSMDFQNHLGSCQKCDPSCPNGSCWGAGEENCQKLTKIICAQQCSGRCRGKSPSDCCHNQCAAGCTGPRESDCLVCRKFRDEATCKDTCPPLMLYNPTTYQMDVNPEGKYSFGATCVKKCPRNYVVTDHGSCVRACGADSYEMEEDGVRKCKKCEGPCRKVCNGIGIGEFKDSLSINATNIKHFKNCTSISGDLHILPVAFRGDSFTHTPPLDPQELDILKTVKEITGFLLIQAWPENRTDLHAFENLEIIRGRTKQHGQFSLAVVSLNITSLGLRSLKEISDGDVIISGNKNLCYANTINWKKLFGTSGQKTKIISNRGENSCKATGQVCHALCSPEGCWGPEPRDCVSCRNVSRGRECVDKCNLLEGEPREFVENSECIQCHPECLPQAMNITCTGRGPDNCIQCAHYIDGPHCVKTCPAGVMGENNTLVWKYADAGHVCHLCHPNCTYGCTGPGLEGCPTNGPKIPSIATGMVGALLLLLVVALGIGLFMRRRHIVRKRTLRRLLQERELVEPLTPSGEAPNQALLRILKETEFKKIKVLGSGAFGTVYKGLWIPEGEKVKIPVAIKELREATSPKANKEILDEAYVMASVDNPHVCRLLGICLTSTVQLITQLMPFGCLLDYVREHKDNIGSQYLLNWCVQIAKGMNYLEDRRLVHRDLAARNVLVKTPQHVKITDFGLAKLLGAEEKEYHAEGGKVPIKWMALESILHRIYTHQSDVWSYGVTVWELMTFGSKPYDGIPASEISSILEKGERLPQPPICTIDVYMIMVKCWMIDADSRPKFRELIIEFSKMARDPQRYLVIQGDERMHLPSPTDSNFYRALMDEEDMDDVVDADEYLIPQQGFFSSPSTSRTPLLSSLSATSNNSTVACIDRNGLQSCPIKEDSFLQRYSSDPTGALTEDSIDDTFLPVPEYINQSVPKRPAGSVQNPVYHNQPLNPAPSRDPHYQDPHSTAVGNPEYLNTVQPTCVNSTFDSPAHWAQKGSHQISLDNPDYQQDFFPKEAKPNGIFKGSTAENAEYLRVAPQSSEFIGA
Chain of Receptor tyrosine-protein kinase erbB-2 (P04626 whole entry, the tested form may be a part): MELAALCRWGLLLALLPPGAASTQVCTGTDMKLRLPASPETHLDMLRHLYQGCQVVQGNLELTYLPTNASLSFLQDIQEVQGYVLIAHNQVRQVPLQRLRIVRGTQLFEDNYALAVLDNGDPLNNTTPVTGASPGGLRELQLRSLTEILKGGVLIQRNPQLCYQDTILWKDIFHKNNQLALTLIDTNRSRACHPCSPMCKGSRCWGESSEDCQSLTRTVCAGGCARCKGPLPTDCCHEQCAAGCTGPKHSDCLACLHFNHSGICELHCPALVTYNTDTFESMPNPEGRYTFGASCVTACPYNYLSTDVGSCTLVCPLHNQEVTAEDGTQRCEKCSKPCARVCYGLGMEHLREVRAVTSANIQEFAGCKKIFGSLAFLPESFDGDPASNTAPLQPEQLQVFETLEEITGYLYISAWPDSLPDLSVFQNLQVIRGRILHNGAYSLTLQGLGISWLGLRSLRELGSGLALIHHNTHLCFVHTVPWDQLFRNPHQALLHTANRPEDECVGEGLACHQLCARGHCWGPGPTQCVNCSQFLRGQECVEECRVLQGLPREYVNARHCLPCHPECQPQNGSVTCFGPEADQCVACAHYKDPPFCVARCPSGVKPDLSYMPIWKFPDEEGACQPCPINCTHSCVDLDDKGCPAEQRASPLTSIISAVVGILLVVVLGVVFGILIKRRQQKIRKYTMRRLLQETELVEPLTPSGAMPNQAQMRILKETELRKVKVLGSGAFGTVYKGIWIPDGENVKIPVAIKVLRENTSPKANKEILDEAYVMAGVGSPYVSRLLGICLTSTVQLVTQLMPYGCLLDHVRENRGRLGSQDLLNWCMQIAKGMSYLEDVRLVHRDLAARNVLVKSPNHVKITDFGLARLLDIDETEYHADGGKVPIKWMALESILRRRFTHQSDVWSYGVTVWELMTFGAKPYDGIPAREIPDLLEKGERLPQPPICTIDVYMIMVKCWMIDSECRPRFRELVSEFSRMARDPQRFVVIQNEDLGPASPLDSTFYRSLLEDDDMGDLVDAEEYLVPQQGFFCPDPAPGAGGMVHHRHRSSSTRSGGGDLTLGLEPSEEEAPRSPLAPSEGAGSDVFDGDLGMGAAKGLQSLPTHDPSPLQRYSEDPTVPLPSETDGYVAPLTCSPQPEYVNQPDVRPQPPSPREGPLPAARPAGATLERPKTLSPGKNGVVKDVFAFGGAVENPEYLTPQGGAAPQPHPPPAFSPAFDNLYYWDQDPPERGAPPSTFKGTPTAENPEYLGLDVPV
Chain of Receptor tyrosine-protein kinase erbB-3 (P21860 whole entry, the tested form may be a part): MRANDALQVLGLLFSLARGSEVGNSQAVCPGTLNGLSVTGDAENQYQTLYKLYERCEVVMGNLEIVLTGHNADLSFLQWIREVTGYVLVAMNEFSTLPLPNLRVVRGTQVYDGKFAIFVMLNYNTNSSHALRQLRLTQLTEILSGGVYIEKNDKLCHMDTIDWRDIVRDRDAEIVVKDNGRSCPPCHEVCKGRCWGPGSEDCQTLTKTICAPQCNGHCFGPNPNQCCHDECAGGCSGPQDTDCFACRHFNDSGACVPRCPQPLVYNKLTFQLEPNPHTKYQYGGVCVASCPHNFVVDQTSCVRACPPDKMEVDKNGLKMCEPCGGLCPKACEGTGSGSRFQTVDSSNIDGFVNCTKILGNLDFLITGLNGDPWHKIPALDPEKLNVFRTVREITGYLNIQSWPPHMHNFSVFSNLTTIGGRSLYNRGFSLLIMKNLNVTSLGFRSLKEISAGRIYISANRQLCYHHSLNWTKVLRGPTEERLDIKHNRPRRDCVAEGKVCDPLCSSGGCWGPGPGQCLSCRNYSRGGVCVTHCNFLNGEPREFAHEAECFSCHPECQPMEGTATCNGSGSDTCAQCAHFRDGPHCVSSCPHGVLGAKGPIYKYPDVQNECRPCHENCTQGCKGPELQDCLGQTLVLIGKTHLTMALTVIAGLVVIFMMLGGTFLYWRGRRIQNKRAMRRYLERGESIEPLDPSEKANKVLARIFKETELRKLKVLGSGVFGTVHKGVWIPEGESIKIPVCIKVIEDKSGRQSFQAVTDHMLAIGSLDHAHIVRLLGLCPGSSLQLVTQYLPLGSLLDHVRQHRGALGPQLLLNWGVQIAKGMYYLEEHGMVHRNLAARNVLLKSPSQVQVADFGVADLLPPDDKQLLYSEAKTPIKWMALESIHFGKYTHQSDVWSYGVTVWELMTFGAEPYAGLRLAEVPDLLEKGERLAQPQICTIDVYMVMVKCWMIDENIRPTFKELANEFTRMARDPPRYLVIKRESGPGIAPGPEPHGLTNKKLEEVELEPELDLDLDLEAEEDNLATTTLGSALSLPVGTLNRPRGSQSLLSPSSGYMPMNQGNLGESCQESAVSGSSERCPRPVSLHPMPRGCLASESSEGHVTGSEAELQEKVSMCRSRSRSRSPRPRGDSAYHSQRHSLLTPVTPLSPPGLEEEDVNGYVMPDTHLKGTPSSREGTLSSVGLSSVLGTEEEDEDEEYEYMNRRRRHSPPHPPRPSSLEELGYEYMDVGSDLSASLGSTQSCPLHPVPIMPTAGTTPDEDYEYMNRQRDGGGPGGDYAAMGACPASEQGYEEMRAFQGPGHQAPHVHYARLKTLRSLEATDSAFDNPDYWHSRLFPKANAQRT
Chain of Focal adhesion kinase 1 (Q05397 whole entry): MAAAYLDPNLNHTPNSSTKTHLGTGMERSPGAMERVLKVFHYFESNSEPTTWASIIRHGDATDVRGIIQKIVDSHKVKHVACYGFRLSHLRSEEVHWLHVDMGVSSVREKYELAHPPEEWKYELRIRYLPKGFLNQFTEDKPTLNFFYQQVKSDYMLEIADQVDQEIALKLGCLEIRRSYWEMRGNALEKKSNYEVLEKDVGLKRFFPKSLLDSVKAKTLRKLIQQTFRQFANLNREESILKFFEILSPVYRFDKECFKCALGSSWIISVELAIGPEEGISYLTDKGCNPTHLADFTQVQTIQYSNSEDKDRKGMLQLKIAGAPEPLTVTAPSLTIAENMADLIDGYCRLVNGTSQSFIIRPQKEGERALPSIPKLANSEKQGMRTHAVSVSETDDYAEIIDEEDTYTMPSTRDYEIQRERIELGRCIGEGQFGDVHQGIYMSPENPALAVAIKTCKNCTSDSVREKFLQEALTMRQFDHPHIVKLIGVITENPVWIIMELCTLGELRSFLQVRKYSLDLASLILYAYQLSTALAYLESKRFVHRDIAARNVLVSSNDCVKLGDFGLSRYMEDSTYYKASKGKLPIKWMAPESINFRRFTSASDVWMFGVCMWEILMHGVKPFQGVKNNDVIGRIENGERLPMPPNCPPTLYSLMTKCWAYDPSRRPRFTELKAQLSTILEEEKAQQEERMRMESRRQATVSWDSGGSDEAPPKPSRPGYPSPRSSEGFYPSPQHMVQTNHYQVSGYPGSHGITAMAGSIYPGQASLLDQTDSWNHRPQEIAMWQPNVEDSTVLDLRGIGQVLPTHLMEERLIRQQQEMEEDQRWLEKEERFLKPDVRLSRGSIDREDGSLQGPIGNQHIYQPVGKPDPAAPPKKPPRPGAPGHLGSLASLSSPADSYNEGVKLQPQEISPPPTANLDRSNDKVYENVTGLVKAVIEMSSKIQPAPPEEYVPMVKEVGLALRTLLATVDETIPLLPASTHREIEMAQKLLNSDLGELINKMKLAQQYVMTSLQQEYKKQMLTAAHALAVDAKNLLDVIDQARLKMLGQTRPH

For `COc1ccc(C2=NN(c3ccccc3)C(c3ccc4ccccc4c3)C2)cc1` (configuration not stated), the concentration for 50% growth inhibition (GI50) with A549 came to 0.16 µM; in the assay with MCF7 it was 0.55 µM. Moreover, in assay [1], the IC50 was 1.45 µM.
Regarding `NC(=S)N1N=C(c2ccccc2)CC1c1ccc2ccccc2c1` (configuration not stated), the figures for the GI50 with A549 and in the assay with MCF7 were 3.21 µM and 13.8 µM, respectively. The values for the half-inhibitory concentration (IC50) in [1] and in assay [2] were 5.69 µM and 3.01 µM, respectively.
In the case of `Cc1ccc(C2=NN(C(N)=S)C(c3ccc4ccccc4c3)C2)cc1` (configuration not stated), the half-maximal inhibitory concentration (IC50) on Focal adhesion kinase 1 amounted to 28.7 µM; in assay [3], 63.2 µM; in [1] it was 1.04 µM; in assay [2], 0.52 µM; in assay [4], 2.1 µM. For the same compound, the GI50 in the assay on A549 turned out to be 0.27 µM; in the assay with MCF7, 0.39 µM.
On to `Cc1ccc(C2=NN(c3ccccc3)C(c3cccc4ccccc34)C2)cc1` (configuration not stated), for which the figures for the GI50 with A549 and in the assay with MCF7 were 0.19 µM and 0.74 µM, respectively. For the same compound, the half-maximal inhibitory concentration (IC50) was determined as 1.91 µM in assay [1] and 0.2 µM in assay [2].
On to `Brc1ccc(C2=NN(c3ccccc3)C(c3cccc4ccccc34)C2)cc1` (configuration not stated), for which the GI50 in the assay with A549 is 0.25 µM; in the assay on MCF7 it was 1.03 µM. The IC50 in assay [1] came out at 2.32 µM; in [2] it was 0.49 µM.
With `c1ccc(C2=NN(c3ccccc3)C(c3cccc4ccccc34)C2)cc1` (configuration not stated), the results for the GI50 with A549 and with MCF7 were 1.98 µM and 3.29 µM, respectively. In addition, the values for the concentration for half-maximal inhibition (IC50) in assay [1] and in [2] were 3.83 µM and 2.52 µM, respectively.
In the case of `Clc1ccc(C2=NN(c3ccccc3)C(c3ccc4ccccc4c3)C2)cc1Cl` (configuration not stated), the inhibition entry in assay [5] and in [6] was “Active” throughout. Also, the half-maximal inhibitory concentration (IC50) on Focal adhesion kinase 1 amounted to 6.2 µM; in assay [3], 35.9 µM; in [1], 1.02 µM; in assay [2], 0.05 µM; in assay [4], 1.83 µM. In addition, the GI50 is 0.11 µM in the assay on A549 and 0.39 µM in the assay on MCF7.
For the compound `NC(=S)N1N=C(c2ccc(Br)cc2)CC1c1ccc2ccccc2c1` (configuration not stated), the GI50 is 0.23 µM with A549 and 0.44 µM in the assay with MCF7. In addition, the half-inhibitory concentration (IC50) in [1] is 1.21 µM; in assay [2] it was 0.35 µM.
As to `Cc1ccc(C2=NN(C(N)=S)C(c3cccc4ccccc34)C2)cc1` (configuration not stated), the results for the GI50 in the assay on A549 and in the assay on MCF7 were 1.21 µM and 29.1 µM, respectively. Moreover, the IC50 came out at 6.68 µM in assay [1] and 2.06 µM in [2].
Taken in the same sequence, the figures for `NC(=S)N1N=C(c2ccc(F)cc2)CC1c1ccc2ccccc2c1` (configuration not stated) were 4.18 µM, 0.88 µM, 1.75 µM and 3.28 µM.
As to `NC(=S)N1N=C(c2ccc(Br)cc2)CC1c1cccc2ccccc12` (configuration not stated), the concentration for 50% growth inhibition (GI50) in the assay on A549 is 49.1 µM; in the assay on MCF7, above 50 µM. Further, the IC50 in assay [1] worked out at 9.15 µM; in [2], 5.68 µM.
As to `COc1ccc(C2CC(c3ccc(C)c(C)c3)=NN2C(N)=S)cc1` (configuration not stated), the values for the concentration for 50% growth inhibition (GI50) with A549 and in the assay on MCF7 were 0.34 µM and 3.79 µM, respectively. The 50% inhibitory concentration (IC50) in [1] stood at 2.77 µM.
`NC(=S)N1N=C(c2ccc(Cl)cc2)CC1c1ccc2ccccc2c1` (configuration not stated): the GI50 in the assay on A549 stood at 0.26 µM; in the assay with MCF7 it was 3.31 µM. Besides, the half-inhibitory concentration (IC50) in assay [1] worked out at 3.87 µM.
Consider `Fc1ccc(C2=NN(c3ccccc3)C(c3ccc4ccccc4c3)C2)cc1` (configuration not stated), for which the figures for the GI50 with A549 and with MCF7 were 0.23 µM and 0.85 µM, respectively. Also, the IC50 in [1] was 2.01 µM; in assay [2], 0.3 µM.
Turning to `NC(=S)N1N=C(c2ccc(Cl)c(Cl)c2)CC1c1ccc(O)cc1` (configuration not stated), the values for the concentration for 50% growth inhibition (GI50) in the assay on A549 and in the assay on MCF7 were 33.5 µM and 27.6 µM, respectively. In assay [1], the IC50 worked out at 6.58 µM.
`NC(=S)N1N=C(c2ccc(Cl)c(Cl)c2)CC1c1cccc2ccccc12` (configuration not stated): the GI50 is 0.18 µM in the assay with A549 and 33.1 µM in the assay on MCF7. Besides, the half-inhibitory concentration (IC50) came to 6.84 µM in assay [1] and 0.21 µM in [2].
For the compound `c1ccc(C2=NN(c3ccccc3)C(c3ccc4ccccc4c3)C2)cc1` (configuration not stated), the GI50 with A549 came out at 0.22 µM; in the assay on MCF7, 0.73 µM. Also, the figures for the half-inhibitory concentration (IC50) in assay [1] and in [2] were 1.89 µM and 0.24 µM, respectively.
For `NC(=S)N1N=C(c2ccccc2)CC1c1cccc2ccccc12` (configuration not stated) the same measures were 1.44 µM, 44.5 µM, 7.24 µM and 2.23 µM.
With `COc1ccc(C2=NN(C(N)=S)C(c3ccc4ccccc4c3)C2)cc1` (configuration not stated), the 50% growth inhibitory concentration (GI50) with A549 is 0.46 µM; in the assay with MCF7, 2.12 µM. For the same compound, the IC50 in assay [1] amounted to 3.28 µM; in assay [2], 1.04 µM.
`NC(=S)N1N=C(c2ccc(Cl)c(Cl)c2)CC1c1ccc2ccccc2c1` (configuration not stated): the IC50 stood at 9.9 µM on Focal adhesion kinase 1; 51.7 µM in assay [3]; 0.88 µM in [1]; 0.66 µM in assay [2]; 3.2 µM in assay [4]. Besides, the concentration for 50% growth inhibition (GI50) with A549 was 0.31 µM; in the assay with MCF7, 0.35 µM.
Consider `NC(=S)N1N=C(c2ccc(F)cc2)CC1c1cccc2ccccc12` (configuration not stated), for which the 50% growth inhibitory concentration (GI50) with A549 and in the assay on MCF7 was above 50 µM each time. Also, the values for the concentration for half-maximal inhibition (IC50) in assay [1] and in assay [2] were 10.6 µM and 8.25 µM, respectively.
As for `Cc1ccc(C2=NN(c3ccccc3)C(c3ccc4ccccc4c3)C2)cc1` (configuration not stated), the IC50 on Focal adhesion kinase 1 is 11.5 µM; in [3], 45.3 µM; in assay [1] it was 1.13 µM; in assay [2], 0.06 µM; in assay [4], 1.56 µM. The figures for the concentration for 50% growth inhibition (GI50) with A549 and in the assay with MCF7 were 0.13 µM and 0.39 µM, respectively.
`Brc1ccc(C2=NN(c3ccccc3)C(c3ccc4ccccc4c3)C2)cc1` (configuration not stated): the concentration for 50% growth inhibition (GI50) was 0.36 µM in the assay on A549 and 0.48 µM with MCF7. The results for the half-maximal inhibitory concentration (IC50) in [1] and in assay [2] were 1.28 µM and 0.71 µM, respectively.
`COc1ccc(C2=NN(C(N)=S)C(c3cccc4ccccc34)C2)cc1` (configuration not stated): the IC50 on Focal adhesion kinase 1 came out at 13.6 µM; in assay [3], 55.6 µM; in assay [1] it was 4.18 µM; in assay [2] it was 0.16 µM; in assay [4], 4.1 µM. Besides, the GI50 turned out to be 0.17 µM with A549 and 4.18 µM with MCF7.
Consider `Clc1ccc(C2=NN(c3ccccc3)C(c3cccc4ccccc34)C2)cc1Cl` (configuration not stated), for which the GI50 in the assay on A549 was 0.2 µM; with MCF7, 0.81 µM. In addition, the results for the half-inhibitory concentration (IC50) in [1] and in assay [2] were 1.98 µM and 0.14 µM, respectively.
With `NC(=S)N1N=C(c2ccc(Cl)cc2)CC1c1cccc2ccccc12` (configuration not stated), the results for the GI50 in the assay with A549 and with MCF7 were 0.38 µM and 11.2 µM, respectively. For the same compound, the 50% inhibitory concentration (IC50) in [1] worked out at 5.46 µM.
Take `C#Cc1cccc(Nc2ncnc3cc(OCCOC)c(OCCOC)cc23)c1` [ERLOTINIB]: the results for the GI50 in the assay with A549 and in the assay with MCF7 were 0.03 µM and 0.08 µM, respectively.
With `COc1ccc(C2=NN(c3ccccc3)C(c3cccc4ccccc34)C2)cc1` (configuration not stated), the IC50 was 10.3 µM at Focal adhesion kinase 1; 40.2 µM in assay [3]; 3.01 µM in [1]; 0.1 µM in assay [2]; 3.4 µM in assay [4]. The results for the concentration for 50% growth inhibition (GI50) with A549 and in the assay on MCF7 were 0.16 µM and 1.71 µM, respectively.
As to `Fc1ccc(C2=NN(c3ccccc3)C(c3cccc4ccccc34)C2)cc1` (configuration not stated), the 50% growth inhibitory concentration (GI50) worked out at 0.49 µM with A549 and 2.68 µM in the assay with MCF7. Also, the results for the IC50 in assay [1] and in assay [2] were 3.59 µM and 1.07 µM, respectively.
Regarding `Clc1ccc(C2=NN(c3ccccc3)C(c3cccc4ccccc34)C2)cc1` (configuration not stated), the results for the GI50 with A549 and in the assay on MCF7 were 0.33 µM and 1.82 µM, respectively. Besides, the results for the IC50 in [1] and in assay [2] were 3.07 µM and 0.68 µM, respectively.
For `Clc1ccc(C2=NN(c3ccccc3)C(c3ccc4ccccc4c3)C2)cc1` (configuration not stated), the 50% growth inhibitory concentration (GI50) in the assay on A549 was found to be 0.16 µM; with MCF7, 0.53 µM. For the same compound, the IC50 in assay [1] came to 1.46 µM; in [2], 0.11 µM.

In general, GI50 refers to the concentration at which growth is held to half of that of the control. In general, IC50 refers to the concentration at which inhibition is half-maximal.

The values above are taken from ChEMBL document CHEMBL2321654, “Design, modification and 3D QSAR studies of novel naphthalin-containing pyrazoline derivatives with/without thiourea skeleton as anticancer agents” (Bioorg Med Chem, 2013).
